# Experimental data taken from ChEMBL document CHEMBL1121490, “10-Piperazinyl-4H-theino[3,2-b][1,5]- and -[3,4-b][1,5]benzodiazepines as potential neuroleptics” (J Med Chem, 1980).
# Columns and labels:
# [1] = test system: Mus musculus; assay: Hypothermia in mice after perorla administration; format: functional
# In short: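 Groups of three CFW mice were dosed orally. Rectal temperature was taken 15 min, 2.5 h and 5 h after dosing. Mean changes from each group's mean initial temperature were summed as a "temperature index". ED_min is the minimum dose (mg/kg) giving an index at least 5 lower than the control group.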
# [2] = (§1) Lethal dose in mice after perorla administration; format: toxicity, organism-based; details: mouse, in vivo, po
# In short: (§2)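 CFW albino mice (19–21 g), groups of three, given oral doses up to 800 mg/kg as solution or suspension. Mortality and gross behavioural changes observed over 48 h; LD50 approximated from the outcome.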
# [3] = test system: Rattus norvegicus; assay: compound was evaluated for its ability to produce catalepsy activity in rats; Dose administered perorally is 20 mg/kg; format: functional; details: route oral
# In short: (§3)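 Groups of eight Lilly Wistar rats (180–190 g) were dosed orally and checked at 0.5, 1, 1.5, 2, 3, 4 and 5 h. Front paws were placed on a 1.5-cm rod 7 cm above the table, and posture was timed up to 20 min. Release within 10 s counted as noncataleptic. Each rat was scored 0–5 by hold time. Maximum scores per animal were summed, giving a group maximum of 40.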
# [4] = test system: Rattus norvegicus; assay: Compound was evaluated for its ability to block conditioned avoidance response (CAR) in rats; Dose administered perorally is 20 mg/kg; 51-75% block; format: functional; details: route oral
# In short: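 Lilly Wistar rats (120–130 g) trained in a shuttle box to cross on a 5-s buzzer; failure to respond within 1 s of its end gave a mild shock. Only high responders used. Groups of five dosed orally 1 h 50 min before test; 10-min habituation, then 20-min session. Blockade = shocks received as % of stimuli presented.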
# [5] = species: Rattus norvegicus; assay: compound was evaluated for its ability to produce catalepsy activity in rats; format: functional; in short: as §3
# [6] = test system: Rattus norvegicus; assay: Compound was evaluated for its ability to block conditioned avoidance response (CAR) in rats; Dose administered perorally is 10; 51-75% block; format: functional
# [7] = test system: Rattus norvegicus; assay: Compound was evaluated for its ability to block conditioned avoidance response (CAR) in rats; Dose administered perorally is 5 mg/kg; no significant block 0-25%; format: functional; details: route oral
# [8] = test system: Rattus norvegicus; assay: Compound was evaluated for its ability to block conditioned avoidance response (CAR) in rats; Dose administered perorally is 50 mg/kg; 26-30% block; format: functional; details: route oral
# [9] = test system: Rattus norvegicus; assay: compound was evaluated for its ability to produce catalepsy activity in rats; Dose administered perorally is 50 mg/kg; format: functional; details: route oral; in short: as §3
# [10] = test system: Rattus norvegicus; assay: Compound was evaluated for its ability to block conditioned avoidance response (CAR) in rats; Dose administered perorally is 25 mg/kg;n o significant block 0-25%; format: functional; details: route oral
# [11] = test system: Rattus norvegicus; assay: Compound was evaluated for its ability to block conditioned avoidance response (CAR) in rats; Dose administered perorally is 50 mg/kg; no significant block 0-25%; format: functional; details: route oral
# [12] = test system: Rattus norvegicus; assay: Compound was evaluated for its ability to block conditioned avoidance response (CAR) in rats; Dose administered perorally is 25 mg/kg; 76-99% block; format: functional; details: route oral
# [13] = test system: Mus musculus; assay: as §1; format: toxicity, organism-based; details: in vivo, po; in short: as §2
# [14] = test system: Rattus norvegicus; assay: compound was evaluated for its ability to produce catalepsy activity in rats; Dose administered perorally is 25 mg/kg; format: functional; details: route oral; in short: as §3
# [15] = test system: Rattus norvegicus; assay: Compound was evaluated for its ability to block conditioned avoidance response (CAR) in rats; Dose administered perorally is 40 mg/kg; 51-75% block; format: functional; details: route oral
# [16] = test system: Rattus norvegicus; assay: Compound was evaluated for its ability to block conditioned avoidance response (CAR) in rats; Dose administered perorally is 12.5 mg/kg; 51-75% block; format: functional; details: route oral
# [17] = test system: Rattus norvegicus; assay: Compound was evaluated for its ability to block conditioned avoidance response (CAR) in rats; Dose administered perorally is 40 mg/kg; no significant block 0-25%; format: functional; details: route oral
# [18] = test system: Rattus norvegicus; assay: Compound was evaluated for its ability to block conditioned avoidance response (CAR) in rats; Dose administered perorally is 10 mg/kg; 51-75% block; format: functional; details: route oral
# [19] = test system: Rattus norvegicus; assay: Compound was evaluated for its ability to block conditioned avoidance response (CAR) in rats; Dose administered perorally is 25 mg/kg; 31-50% block; format: functional; details: route oral
# [20] = test system: Rattus norvegicus; assay: Compound was evaluated for its ability to block conditioned avoidance response (CAR) in rats; Dose administered perorally is 50 mg/kg; 31-50% block; format: functional; details: route oral
# [21] = species: Rattus norvegicus; assay: compound was evaluated for its ability to produce catalepsy activity in rats.; format: functional
# In short: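 Groups of eight Lilly Wistar rats (180–190 g) dosed orally, front paws placed on 1.5-cm rod 7 cm above table at 0.5, 1, 1.5, 2, 3, 4, 5 h. Time held recorded up to 20 min, scored 0–5 (<10 s = 0 up to >20 min = 5). Maximum score per animal summed; group maximum 40.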
# [22] = test system: Rattus norvegicus; assay: Compound was evaluated for its ability to block conditioned avoidance response (CAR) in rats; Dose administered perorally is 50 mg/kg; 76-99% block; format: functional; details: route oral
# [23] = test system: Rattus norvegicus; assay: compound was evaluated for its ability to produce catalepsy activity in rats; Dose administered perorally is 100 mg/kg; format: functional; details: route oral; in short: as §3
# [24] = test system: Rattus norvegicus; assay: Compound was evaluated for its ability to block conditioned avoidance response (CAR) in rats; Dose administered perorally is 25 mg/kg; 51-75% block; format: functional; details: route oral
# [25] = test system: Rattus norvegicus; assay: Compound was evaluated for its ability to block conditioned avoidance response (CAR) in rats; Dose administered perorally is 20 mg/kg; 26-30% block; format: functional; details: route oral
# [26] = test system: Rattus norvegicus; assay: Compound was evaluated for its ability to block conditioned avoidance response (CAR) in rats; Dose administered perorally is 1.25 mg/kg; 51-75% block; format: functional; details: route oral
# [27] = test system: Rattus norvegicus; assay: Compound was evaluated for its ability to block conditioned avoidance response (CAR) in rats; Dose administered perorally is 2.5 mg/kg; 31-50% block; format: functional; details: route oral
# [28] = test system: Rattus norvegicus; assay: compound was evaluated for its ability to produce catalepsy activity in rats; Dose administered perorally is 2.5 mg/kg; format: functional; details: route oral; in short: as §3
# [29] = test system: Rattus norvegicus; assay: Compound was evaluated for its ability to block conditioned avoidance response (CAR) in rats; Dose administered perorally is 10 mg/kg; no significant block 0-25%; format: functional; details: route oral
# [30] = test system: Rattus norvegicus; assay: Compound was evaluated for its ability to produce catalepsy activity in rats; Dose administered perorally is 50 mg/kg; no significant effect (group score 0-3); format: functional; details: route oral; in short: as §3
# [31] = test system: Rattus norvegicus; assay: Compound was evaluated for its ability to block conditioned avoidance response (CAR) in rats; Dose administered perorally is 50 mg/kg; 51-75% block; format: functional; details: route oral
Compound,EDmin [1],LD50 [2],also measured
CN1CCN(C2=Nc3cc(F)ccc3Nc3ccsc32)CC1,12.5 mg/kg,> 25 mg/kg,Activity [3]: 2; Activity [4]: 3
CN1CCN(C2=Nc3cc(Cl)ccc3Nc3cscc32)CC1,3 mg/kg,75 mg/kg,Activity [5]: 1; Activity [6]: 3
CN1CCN(C2=NC3=CSCC3=Nc3ccccc32)CC1,50 mg/kg,50 mg/kg,Activity [7]: 0
OCCN1CCN(CC/C=C2\c3ccccc3Sc3ccc(C(F)(F)F)cc32)CC1 [E-FLUPENTIXOL],>400 mg/kg,> 400 mg/kg,Activity [8]: 1; Activity [9]: 0
Cc1scc2c1C(N1CCN(C)CC1)=Nc1ccccc1N2,50 mg/kg,> 400 mg/kg,Activity [10]: 0
c1ccc2c(c1)N=C(N1CCNCC1)c1cscc1N2,50 mg/kg,> 400 mg/kg,Activity [11]: 0; Activity [9]: 1
CN1CCN(C2=Nc3ccc(C(F)(F)F)cc3Nc3cscc32)CC1,100 mg/kg,600 mg/kg,Activity [11]: 0; Activity [9]: 0
Fc1ccc2c(c1)N=C(N1CCNCC1)c1cscc1N2,100 mg/kg,600 mg/kg,Activity [11]: 0; Activity [9]: 0
CN1CCN(C2=Nc3ccccc3Nc3cscc32)CC1,25 mg/kg,150 mg/kg,Activity [12]: 4; LD50 [13]: 150 mg/kg; Activity [14]: 1
O=CN1CCN(C2=Nc3ccccc3N(C=O)c3cscc32)CC1,200 mg/kg,400 mg/kg,Activity [11]: 0
CCOC(=O)N1CCN(C2=Nc3cc(F)ccc3Nc3ccsc32)CC1,>800 mg/kg,> 800 mg/kg,Activity [8]: 1
CN1CCN(C2=Nc3cc(C(F)(F)F)ccc3Nc3cscc32)CC1,50 mg/kg,> 200 mg/kg,Activity [15]: 3
CN1CCN(C2=Nc3cc(Cl)ccc3Nc3ccsc32)CC1,6.25 mg/kg,50 mg/kg,Activity [16]: 3; Activity [5]: 2
OCCCN1CCN(C2=Nc3cc(F)ccc3Nc3ccsc32)CC1,200 mg/kg,> 400 mg/kg,Activity [17]: 0; Activity [9]: 0
Fc1ccc2c(c1)N=C(N1CCN(Cc3ccccc3)CC1)c1sccc1N2,100 mg/kg,> 400 mg/kg,Activity [11]: 0
Clc1cc2c(cc1Cl)Nc1cscc1C(N1CCNCC1)=N2,200 mg/kg,> 800 mg/kg,Activity [11]: 0; Activity [9]: 0
CN(C)CCCN1c2ccccc2Sc2ccc(Cl)cc21 [CHLORPROMAZINE],6.25 mg/kg,,Activity [5]: 1; Activity [18]: 3
COc1ccc2c(c1)N=C(N1CCN(C)CC1)c1cscc1N2,50 mg/kg,200 mg/kg,Activity [8]: 1; Activity [9]: 1
CSc1ccc2c(c1)N=C(N1CCN(C)CC1)c1cscc1N2,25 mg/kg,400 mg/kg,Activity [19]: 2

Compound,EDmin [1],LD50 [2],also measured
OCCN1CCN(C2=Nc3cc(F)ccc3Nc3ccsc32)CC1,25 mg/kg,> 400 mg/kg,Activity [9]: 0; Activity [20]: 2
CN1CCN(C2=Nc3cc(Cl)ccc3Nc3ccccc32)CC1 [CLOZAPINE],50 mg/kg,,Activity [21]: 2; Activity [4]: 3
c1ccc(CN2CCN(C3=Nc4ccccc4Nc4cscc43)CC2)cc1,800 mg/kg,800 mg/kg,Activity [11]: 0
CN1CCN(C2=Nc3cc(Cl)c(Cl)cc3Nc3cscc32)CC1,25 mg/kg,400 mg/kg,Activity [5]: 1; Activity [22]: 4
Cc1scc2c1Nc1ccccc1N=C2N1CCN(C)CC1,>100 mg/kg,200 mg/kg,Activity [11]: 0; Activity [23]: 0
CN1CCN(C2=Nc3ccccc3Nc3ccsc32)CC1,25 mg/kg,100 mg/kg,Activity [24]: 3; Activity [14]: 2
CN1CCN(C2=Nc3cc(F)ccc3Nc3cscc32)CC1,6.25 mg/kg,100 mg/kg,Activity [25]: 1; Activity [3]: 1
O=C(CCCN1CCC(O)(c2ccc(Cl)cc2)CC1)c1ccc(F)cc1 [HALOPERIDOL],3 mg/kg,> 100 mg/kg,Activity [5]: 3; Activity [26]: 3
OCCN1CCN(CC/C=C2/c3ccccc3Sc3ccc(C(F)(F)F)cc32)CC1 [Z-FLUPENTIXOL],3 mg/kg,,Activity [27]: 2; Activity [28]: 4
Cc1cc2c(s1)C(N1CCN(C)CC1)=Nc1cc(F)ccc1N2,12.5 mg/kg,150 mg/kg,Activity [29]: 0
c1ccc2c(c1)N=C(N1CCNCC1)c1sccc1N2,50 mg/kg,400 mg/kg,Activity [30]: 0; Activity [8]: 1
CSc1ccc2c(c1)N(CCC1CCCCN1C)c1ccccc1S2 (configuration not stated) [THIORIDAZINE],25 mg/kg,,Activity [31]: 3; Activity [14]: 1
CN1CCN(c2cccc3c2N=C2SC=CC2N=C3)CC1 (configuration not stated),>50 mg/kg,> 50 mg/kg,
Fc1ccc2c(c1)N=C(N1CCNCC1)c1sccc1N2,50 mg/kg,400 mg/kg,Activity [9]: 1; Activity [20]: 2
c1ccc(CN2CCN(C3=Nc4ccccc4Nc4ccsc43)CC2)cc1,200 mg/kg,> 400 mg/kg,Activity [11]: 0
CN1CCN(C2=Nc3ccccc3N(C)c3cscc32)CC1,25 mg/kg,150 mg/kg,Activity [9]: 0; Activity [20]: 2
OCCCN1CCN(C2=Nc3ccccc3Nc3cscc32)CC1,>400 mg/kg,> 400 mg/kg,Activity [8]: 1
Clc1ccc2c(c1)N=C(N1CCNCC1)c1cscc1N2,25 mg/kg,> 400 mg/kg,Activity [11]: 0; Activity [9]: 0
